The text below walks through data of article PMC7016294 (Acta Pharmaceutica Sinica. B, 2019).

Data set [1] in a line: Heart rate measurement after a single oral dose. The format is in vivo. The conditions noted are these: SD rats, single oral dose 10 mg/kg. The procedure, abridged: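 Male SD rats (6–8 weeks) had baseline heart rate taken with a non-invasive rodent blood-pressure/heart-rate meter. They then received a single oral 10 mg/kg dose of test compound in distilled water, or vehicle. Heart rate was re-measured at 2, 4, 8, 12, 24 and 48 h after dosing; n = 5.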

For data set [2], the system named is peripheral blood lymphocytes. In words: Peripheral blood lymphocytes. It counts as in vivo. The conditions noted are these: SD rats, single oral dose (3 mg/kg), 1 week later. The procedure, abridged: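 Male SD rats (6–8 weeks) were randomised and bled (20 μL, tail vein) for a baseline (0 h) lymphocyte count on a haematology analyser. Each received one oral dose of test compound (0.3, 1 or 3 mg/kg, in distilled water) or vehicle. Lymphocytes were counted again at 2, 4, 8, 12, 24, 72, 96, 144 and 168 h; n = 5.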

Data set [3] has as its system SDS-induced skin irritation. Nature of the data set: SDS-induced acute skin irritation and inflammation mouse model. To be noted: KM mice, MTX 1.5 mg/kg, data not shown. It counts as in vivo. The procedure, abridged: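 Female KM mice had back hair removed and received 200 μL 15% SDS topically once daily for 7 days. From Day 8 they were dosed orally each day for 10 days with test compound (0.3–2.4 mg/kg, in water) or vehicle. On Day 18, skin thickness was measured. Skin was then fixed in 4% paraformaldehyde, cut into 5 μm H&E sections and scored blind (0–3 each) for epidermal thickening, fibroplasia, inflammatory infiltration and vasodilatation; n = 11.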

A further data set concerns the target S1P3 (EDG3) (Homo sapiens, UniProt Q99500). Nature of the data set: β-arrestin assay. The format is cell-based. The procedure, abridged: (§1)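 Test compound (DMSO stock), at a range of concentrations, was added for 2 or 4 h at 37 °C. Receptor–β-arrestin recruitment was read as β-galactosidase enzyme-fragment complementation, with chemiluminescence measured after 1 h in detection reagent at room temperature. Activity was computed from the concentration series.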

Another data set deals with T1, S1P4 (EDG6) (Homo sapiens, UniProt O95977).
T1 sequence (O95977 1-384): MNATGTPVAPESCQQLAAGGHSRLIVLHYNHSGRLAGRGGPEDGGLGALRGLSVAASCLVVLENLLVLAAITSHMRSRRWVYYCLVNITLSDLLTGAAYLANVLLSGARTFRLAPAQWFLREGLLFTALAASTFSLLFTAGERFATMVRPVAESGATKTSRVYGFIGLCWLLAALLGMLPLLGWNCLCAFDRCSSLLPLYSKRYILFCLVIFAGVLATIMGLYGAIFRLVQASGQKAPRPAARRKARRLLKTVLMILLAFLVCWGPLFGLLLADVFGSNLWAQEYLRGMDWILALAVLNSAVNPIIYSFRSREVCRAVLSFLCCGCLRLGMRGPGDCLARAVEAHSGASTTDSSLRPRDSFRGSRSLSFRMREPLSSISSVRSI
In words: β-arrestin assay. The format is cell-based. A digest of the protocol:
as §1

Several values for one entry are separate records, joined by “and”; a condition that tells them apart may be missing. Identical values can stand only once.

Sequence of S1P3 (EDG3) (Q99500 whole entry, the tested form may be a part): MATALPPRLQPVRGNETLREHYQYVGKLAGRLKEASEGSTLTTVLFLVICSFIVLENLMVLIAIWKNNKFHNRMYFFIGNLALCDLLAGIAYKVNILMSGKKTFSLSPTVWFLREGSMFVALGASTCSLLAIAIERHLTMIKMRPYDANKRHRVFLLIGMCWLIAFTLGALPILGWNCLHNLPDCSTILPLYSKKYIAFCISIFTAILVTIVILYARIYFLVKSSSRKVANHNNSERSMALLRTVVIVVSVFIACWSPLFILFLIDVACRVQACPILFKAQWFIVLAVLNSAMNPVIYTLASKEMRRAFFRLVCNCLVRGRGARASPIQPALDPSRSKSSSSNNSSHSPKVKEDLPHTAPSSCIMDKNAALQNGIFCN

For `CCCCCCCCc1ccc(CCC(N)(CO)CO)cc1` [FTY720, fingolimod], in data set [1], the “Duration of heart rate decrease” value was determined as 12 h. In addition, the Heart rate decrease in data set [1] (as early as 2 h after treatment, 10 mg/kg) is 22% and 20%. Also, the “Lymphocyte reduction 1 week after one administration” value in data set [2] is 26%.
As for `CN(Cc1cnc2nc(N)nc(N)c2n1)c1ccc(C(=O)N[C@@H](CCC(=O)O)C(=O)O)cc1` [MTX, Methotrexate], the “Body weight during treatment” value in data set [3] is recorded as “started to decline from Day 10”.
In general, EC50 refers to the concentration at which the effect is half-maximal. The low end stands for a more potent agent, the high end for a less potent agent. Turning to `CCCCCCCCCCCCC/C=C/[C@@H](O)[C@@H](N)COP(=O)(O)O` [S1P, Sphingosine-1-phosphate], the results for the EC50 on S1P3 (EDG3) and at S1P4 (EDG6) were 17.7 nM and 49.1 nM, respectively.
